# Experimental data of several laboratories.
# Each line is one published result; the experiments were not run side by side.
# OPRK1: Kappa-type opioid receptor (OPRK1, Homo sapiens, UniProt P41145)
# PFF0160c: Dihydroorotate dehydrogenase (quinone), mitochondrial (PFF0160c, Plasmodium falciparum, UniProt Q08210)
# CNR1: Cannabinoid receptor 1 (CNR1, Homo sapiens, UniProt P21554)
SMILES,target,read-out,mode,measurement,value
CNc1nc(C#Cc2ccc(Cl)s2)nc2c1ncn2[C@H]1[C@H](O)[C@H](O)[C@]2(C(=O)O)C[C@H]12,OPRK1,cell-free assay,,Ki,> 10 µM
CNCc1nc2nc(C)cc(Nc3ccc(Cl)cc3)n2n1,PFF0160c,enzyme activity,inhibitor,IC50,> 10 µM
Cc1c(C(=O)N[C@H]2CC[C@H](N)CC2)nn(-c2ccc(Cl)cc2Cl)c1-c1ccc(Cl)cc1,CNR1,calcium signal,antagonist,Kb,> 10 µM
Clc1ccc(CSc2nnc(-c3ccccn3)n2Cc2cccs2)cc1Cl,OPRK1,β-arrestin recruitment,agonist,EC50,0.64 µM
CNC(=O)[C@@]12C[C@@H]1[C@@H](n1cnc3c(NC)nc(C#Cc4ccc(F)c(F)c4)nc31)[C@H](O)[C@@H]2O,OPRK1,cell-free assay,,Ki,> 10 µM
COCCc1nc2nc(C)cc(Nc3ccc(Cl)cc3)n2n1,PFF0160c,enzyme activity,inhibitor,IC50,> 10 µM
Cc1c(C(=O)N2CCC(NC(=O)Nc3ccc(C#N)cc3)(c3ccccc3)CC2)nn(-c2ccc(Cl)cc2Cl)c1-c1ccc(Cl)cc1,CNR1,calcium signal,antagonist,Kb,> 10 µM
Cc1cc(Nc2ccc(Cl)cc2)n2nc(OCCN(C)C)nc2n1,PFF0160c,enzyme activity,inhibitor,IC50,> 10 µM
Cc1c(C(=O)N[C@H]2CC[C@H](NS(C)(=O)=O)CC2)nn(-c2ccc(Cl)cc2Cl)c1-c1ccc(Cl)cc1,CNR1,calcium signal,antagonist,Kb,> 10 µM
CNC(=O)[C@@]12C[C@@H]1[C@@H](n1ccc3c(NC)ncnc31)[C@H](O)[C@@H]2O,OPRK1,cell-free assay,,Ki,> 10 µM
